Assay [1] concerns Yersinia pseudotuberculosis. As to the kind of experiment: Effect on T3S in Yersinia pseudotuberculosis 3 pIB29 assessed as inhibition of light emission at 10 uM by luciferase reporter gene assay. In outline: (§1)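 YPIII pIB29 (yopE-luxAB) reporter strain grown overnight at ambient temperature in BHI with 5 mM EGTA and 20 mM MgCl2 to deplete calcium. Culture adjusted to OD600 0.15-0.25 and added to compounds in DMSO (final ≤1%). Incubated 1 h at ambient temperature with shaking, then 2 h at 37 °C. Decanal substrate added and luminescence read at once. Triplicates; repeated on ≥2 occasions.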

The subject of assay [2] is Yersinia pseudotuberculosis. As to the kind of experiment: Effect on T3S in Yersinia pseudotuberculosis 3 pIB29 assessed as inhibition of light emission at 100 uM by luciferase reporter gene assay. The procedure, abridged:
as §1

For assay [3], the system named is Yersinia pseudotuberculosis. As to the kind of experiment: Effect on T3S in Yersinia pseudotuberculosis 3 pIB29 assessed as inhibition of light emission at 50 uM by luciferase reporter gene assay. In outline:
as §1

The subject of assay [4] is Yersinia pseudotuberculosis. As to the kind of experiment: Effect on T3S in Yersinia pseudotuberculosis 3 pIB29 assessed as inhibition of light emission at 20 uM by luciferase reporter gene assay. The procedure, abridged: as §1
The test system of assay [5] is Yersinia pseudotuberculosis. The assay can be described thus: Effect on T3S in Yersinia pseudotuberculosis 3 pIB29 assessed as inhibition of light emission at 5 uM by luciferase reporter gene assay. The procedure, abridged:
as §1

For assay [6], the system named is Yersinia pseudotuberculosis. As to the kind of experiment: Effect on T3S in Yersinia pseudotuberculosis 3 pIB29 assessed as inhibition of light emission at 2 uM by luciferase reporter gene assay. The procedure, abridged:
as §1

Assay [7] deals with Yersinia pseudotuberculosis. The assay can be described thus: Effect on T3S in Yersinia pseudotuberculosis 3 pIB29 assessed as inhibition of light emission at 1 uM by luciferase reporter gene assay. In outline: as §1
Assay [8] concerns Yersinia pseudotuberculosis. The assay can be described thus: Effect on T3S in Yersinia pseudotuberculosis 3 pIB29 assessed as inhibition of light emission at 0.5 uM by luciferase reporter gene assay. In outline: as §1

`O=C(Nc1ccc(SC(F)(F)F)cc1)c1cc(I)cc(I)c1O`: the inhibition in assay [1] amounted to 83%; in assay [2], 100%; in assay [3], 100%; in assay [4], 100%; in assay [5], 75%; in assay [6], 39%. Moreover, the inhibition in assay [7] amounted to 17%; in assay [8], 19%.
Turning to `CC(=O)Oc1ccc(Cl)cc1C(=O)Nc1ccc(Cl)c(C)c1`, the inhibition came to 99% in assay [1]; 100% in assay [2]; 100% in assay [3]; 100% in assay [4]; 91% in assay [5]; 62% in assay [6]. The inhibition in assay [7] was determined as 50%; in assay [8] it was 15%.
With `CC(=O)Oc1ccc(I)cc1C(=O)Nc1ccc(SC(F)(F)F)cc1`, the inhibition in assay [1] worked out at 58%; in assay [2] it was 100%; in assay [3], 99%; in assay [4], 74%; in assay [5], 56%; in assay [6] it was 80%. Further, the inhibition in assay [7] was determined as 52%; in assay [8], 17%.
On to `CC(=O)Oc1c(I)cc(I)cc1C(=O)Nc1ccc(Cl)cc1`, for which the inhibition turned out to be 76% in assay [1]; 99% in assay [2]; 99% in assay [3]; 98% in assay [4]; 54% in assay [5]; 17% in assay [6]. For the same compound, the inhibition was 7% in assay [7] and 3% in assay [8].
On to `O=C(Nc1ccc(Br)cc1)c1cc(I)ccc1O`, for which the inhibition in assay [1] is 71%; in assay [2] it was 60%; in assay [3], 62%; in assay [4] it was 67%; in assay [5], 68%; in assay [6], 68%. The inhibition in assay [7] came out at 49%; in assay [8] it was 20%.
Regarding `O=C(Nc1ccc(F)cc1)c1cc(I)cc(I)c1O`, the inhibition in assay [1] was found to be 62%; in assay [2] it was 100%; in assay [3], 99%; in assay [4], 78%; in assay [5], 26%; in assay [6], 6%. Besides, the inhibition in assay [7] amounted to 3%; in assay [8] it was 5%.
In the case of `O=C(Nc1ccc(Cl)cc1)c1cc(I)cc(I)c1O`, the inhibition is 100% in assay [1]; 99% in assay [2]; 100% in assay [3]; 100% in assay [4]; 95% in assay [5]; 60% in assay [6]. Further, the inhibition in assay [7] turned out to be 47%; in assay [8], 15%.
On to `CC(=O)Oc1ccc(I)cc1C(=O)Nc1ccc(Br)cc1`, for which the inhibition was 98% in assay [1]; 100% in assay [2]; 100% in assay [3]; 100% in assay [4]; 100% in assay [5]; 94% in assay [6]. The values for the inhibition in assay [7] and in assay [8] were 71% and 54%, respectively.
In the case of `CC(=O)Oc1c(Cl)cccc1C(=O)Nc1ccc(Br)cc1`, the inhibition in assay [1] stood at 18%; in assay [2], 99%; in assay [3] it was 78%; in assay [4], 36%; in assay [5] it was 12%; in assay [6] it was 9%. Besides, the results for the inhibition in assay [7] and in assay [8] were 8% and -2%, respectively.
Take `O=C(Nc1ccc(SC(F)(F)F)cc1)c1cc(I)ccc1O`: the inhibition in assay [1] turned out to be 57%; in assay [2], 51%; in assay [3], 49%; in assay [4], 57%; in assay [5], 55%; in assay [6], 53%. The inhibition in assay [7] came out at 53%; in assay [8], 17%.
As for `CC(=O)Oc1c(Cl)cc(Cl)c(Cl)c1C(=O)Nc1ccc(SC(F)(F)F)cc1`, the inhibition came to 67% in assay [1]; 92% in assay [2]; 89% in assay [3]; 95% in assay [4]; 47% in assay [5]; 42% in assay [6]. Also, the inhibition in assay [7] is 15%; in assay [8], 5%.
As to `CC(=O)Oc1c(I)cc(I)cc1C(=O)Nc1cc(Cl)ccc1F`, the inhibition came to 34% in assay [1]; 95% in assay [2]; 89% in assay [3]; 58% in assay [4]; 9% in assay [5]; 1% in assay [6]. Further, the inhibition was determined as 1% in assay [7] and 6% in assay [8].
As to `O=C(Nc1ccc(Br)cc1)c1cc(I)cc(I)c1O`, the inhibition in assay [1] stood at 100%; in assay [2] it was 100%; in assay [3] it was 100%; in assay [4], 100%; in assay [5], 94%; in assay [6], 74%. Also, the inhibition in assay [7] amounted to 64%; in assay [8], 36%.
On to `CC(=O)Oc1c(I)cc(I)cc1C(=O)Nc1ccc(Br)cc1`, for which the inhibition in assay [1] was found to be 69%; in assay [2], 95%; in assay [3] it was 94%; in assay [4], 86%; in assay [5] it was 38%; in assay [6], 7%. The inhibition in assay [7] amounted to 8%; in assay [8], 11%.
Turning to `O=C(Nc1cc(Cl)ccc1F)c1cc(I)cc(I)c1O`, the inhibition in assay [1] was 53%; in assay [2], 100%; in assay [3], 100%; in assay [4], 92%; in assay [5], 19%; in assay [6], 6%. The inhibition was 2% in assay [7] and 7% in assay [8].
For the compound `CC(=O)Oc1c(I)cc(I)cc1C(=O)Nc1ccc(SC(F)(F)F)cc1`, the inhibition in assay [1] was determined as 72%; in assay [2], 75%; in assay [3] it was 71%; in assay [4], 71%; in assay [5], 60%; in assay [6], 19%. Also, the inhibition in assay [7] and in assay [8] was 11% each time.
`CC(=O)Oc1c(Cl)cccc1C(=O)Nc1ccc(SC(F)(F)F)cc1`: the inhibition came out at 55% in assay [1]; 100% in assay [2]; 98% in assay [3]; 70% in assay [4]; 34% in assay [5]; 12% in assay [6]. Further, the inhibition in assay [7] was 6%; in assay [8], -1%.
As to `O=C(Nc1ccc(Cl)cc1)c1cc(I)ccc1O`, the inhibition in assay [1] came out at 91%; in assay [2], 78%; in assay [3], 80%; in assay [4] it was 85%; in assay [5], 91%; in assay [6] it was 90%. The inhibition in assay [7] was 68%; in assay [8] it was 55%.
Consider `O=C(Nc1ccc(SC(F)(F)F)cc1)c1c(O)c(Cl)cc(Cl)c1Cl`, for which the inhibition in assay [1] was determined as 58%; in assay [2], 100%; in assay [3], 100%; in assay [4], 68%; in assay [5], 54%; in assay [6] it was 18%. The inhibition amounted to 4% in assay [7] and 11% in assay [8].

The values above are taken from ChEMBL document CHEMBL1138297, “Design, synthesis, and multivariate quantitative structure-activity relationship of salicylanilides--potent inhibitors of type III secretion in Yersinia” (J Med Chem, 2007).
